The species named for series [1] is Rattus norvegicus. In words: Dose normalized AUC in rat. In kind it is ADME. The note with it: in vivo.
For series [2], the target named is T1, Hexokinase-4 (Rattus norvegicus, UniProt P17712).
T1 sequence (P17712 whole entry): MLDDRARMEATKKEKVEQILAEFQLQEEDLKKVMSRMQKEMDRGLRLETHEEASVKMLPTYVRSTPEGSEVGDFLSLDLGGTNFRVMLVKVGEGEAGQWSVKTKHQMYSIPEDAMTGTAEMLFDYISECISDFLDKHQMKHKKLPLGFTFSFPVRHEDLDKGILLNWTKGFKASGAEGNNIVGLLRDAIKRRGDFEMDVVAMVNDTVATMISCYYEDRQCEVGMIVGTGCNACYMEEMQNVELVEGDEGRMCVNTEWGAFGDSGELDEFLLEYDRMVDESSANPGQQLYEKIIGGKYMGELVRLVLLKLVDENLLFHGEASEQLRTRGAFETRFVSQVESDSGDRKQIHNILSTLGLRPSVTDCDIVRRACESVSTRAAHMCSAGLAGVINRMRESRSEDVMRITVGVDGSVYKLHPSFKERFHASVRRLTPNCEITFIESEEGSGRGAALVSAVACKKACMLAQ
In words: Activation of glucokinase in rat INS-1 cells assessed as increase in D-2-deoxyglucose-6-phosphate level in presence of D-2-deoxyglucose by HILIC LC-MS method. It is filed as cell-based. Summed up: (§1)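 GKACA cell assay in rat INS-1 Clone-13 insulinoma cells or freshly isolated primary rat hepatocytes; intracellular D-2-deoxyglucose-6-phosphate formed from exogenous D-2-deoxyglucose quantified by HILIC LC-MS; EC50 from a single titration.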

Series [3] can be described thus: Oral bioavailability in rat. In kind it is ADME, organism-based. The note with it: in vivo.
Series [4] has as its target T2, Hexokinase-4 (Homo sapiens, UniProt P35557).
T2 sequence (P35557 whole entry): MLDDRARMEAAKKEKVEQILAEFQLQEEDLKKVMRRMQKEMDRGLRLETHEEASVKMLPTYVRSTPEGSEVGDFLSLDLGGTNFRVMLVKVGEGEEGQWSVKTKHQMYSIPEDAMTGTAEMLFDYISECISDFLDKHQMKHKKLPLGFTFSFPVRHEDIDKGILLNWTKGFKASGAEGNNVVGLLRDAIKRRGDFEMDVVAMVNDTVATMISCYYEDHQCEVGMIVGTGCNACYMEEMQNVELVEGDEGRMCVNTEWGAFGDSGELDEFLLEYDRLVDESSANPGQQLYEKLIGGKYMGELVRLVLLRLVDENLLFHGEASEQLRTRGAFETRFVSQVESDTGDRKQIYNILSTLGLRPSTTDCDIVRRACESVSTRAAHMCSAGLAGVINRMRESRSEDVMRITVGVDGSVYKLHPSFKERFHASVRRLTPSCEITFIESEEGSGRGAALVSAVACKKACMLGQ
In words: Activation of recombinant human glucokinase assessed as conversion of D-glucose to D-glucose-6-phosphate in presence of 2.5 mM glucose by G6PDH coupled spectrophotometric assay. The procedure, abridged: (§2)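 Recombinant human GK; ATP-dependent D-glucose-6-phosphate formation from D-glucose at 2.5 or 10 mM, read by continuous glucose-6-phosphate dehydrogenase coupled spectrophotometry. Activators titrated at 1% DMSO final, DMSO as control. EC50 = concentration giving half of maximal increase in product formation; maximum activity expressed as percent velocity increase vs DMSO at saturating activator. Single titration.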

Series [5] in a line: Mean residence time in rat. It is filed as ADME. The note with it: in vivo.
The species named for series [6] is Rattus norvegicus. In words: Dose normalized Cmax in rat. The note with it: in vivo. In kind it is ADME.
A short description of series [7]: Stability of compound in human liver microsomes assessed as compound remaining at 1 uM measured after 30 mins. In kind it is ADME, microsome. The note with it: read-out: Stability. Summed up: (§3)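 Human or rat liver microsome preparations incubated with compound; percent parent remaining after 30 min.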
Series [8] can be described thus: Solubility of the compound at pH 7. In kind it is physicochemical. The note with it: buffer.
A short description of series [9]: Half life in rat. It is filed as ADME. The note with it: in vivo.
Series [10] can be described thus: Total drug level in HFD-fed C57BL/6 mouse plasma at 0.03 mg/kg, po measured at 4 hrs post dose. In kind it is ADME, organism-based. The procedure, abridged: (§4)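 3-week high fat diet-fed C57BL/6 mice given 0.01, 0.03 or 0.10 mg/kg orally; total (bound plus unbound) drug concentration in plasma sampled 4 h after dosing.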
Series [11] can be described thus: Stability of compound in rat liver microsomes assessed as compound remaining at 1 uM measured after 30 mins. It is filed as ADME, microsome. The note with it: read-out: Stability. The procedure, abridged:
as §3
On the technique in general: Liver microsomes are a subcellular fraction often used to study metabolism.

Series [12] in a line: Total drug level in HFD-fed C57BL/6 mouse plasma at 0.01 mg/kg, po measured at 4 hrs post dose. It is filed as ADME, organism-based. The procedure, abridged:
as §4

A short description of series [13]: Unbound fraction in human plasma. It is filed as ADME, cell-free. Summed up: (§5)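 Unbound fraction determined in 100% human or C57BL/6 mouse plasma.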
A short description of series [14]: Clearance in rat. It is filed as ADME. The note with it: in vivo.
Series [15] can be described thus: Apparent permeability in MDCK cells. In kind it is ADME, cell-based, Canis lupus familiaris. The note with it: dog.
A short description of series [16]: Unbound fraction in C57BL/6 mouse plasma. In kind it is ADME, cell-free. Summed up:
as §5

In series [17] the target is T2, Hexokinase-4. In words: Activation of recombinant human glucokinase assessed as conversion of D-glucose to D-glucose-6-phosphate in presence of 10 mM glucose by G6PDH coupled spectrophotometric assay. Summed up:
as §2

The target in series [18] is T1, Hexokinase-4. In words: Activation of glucokinase in primary rat hepatocytes assessed as increase in D-2-deoxyglucose-6-phosphate level in presence of D-2-deoxyglucose by HILIC LC-MS method. It is filed as cell-based. Summed up: as §1
The nature of series [19]: Volume of distribution at steady state in rat. The note with it: in vivo, read-out: Vdss. It is filed as ADME.
Series [20] deals with Plasma. In words: Total drug level in po dosed HFD-fed C57BL/6 mouse plasma measured at 4 hrs post dose. It is filed as ADME, organism-based. The note with it: in vivo. Summed up: as §4
The nature of series [21]: Apparent permeability in pig LLC-PK1 cells. It is filed as ADME, cell-based, Sus scrofa.
Series [22] can be described thus: Total drug level in HFD-fed C57BL/6 mouse plasma at 0.10 mg/kg, po measured at 4 hrs post dose. It is filed as ADME, organism-based. The note with it: 0.1 mg/kg. Summed up:
as §4

Series [23] is described as follows: Solubility of the compound at pH 2. It is filed as physicochemical. The note with it: buffer.

Converted amounts (≈) assume the structure as drawn.

What is called EC50 is the concentration needed to bring the measured effect to its halfway point. By bioavailability is commonly meant dose-corrected exposure relative to a reference, in per cent. Low readings indicate little systemic uptake, high ones much systemic uptake. The MRT is the average time that molecules of a dose stay in the body. The term solubility denotes how much of the substance goes into solution per volume. A high value points to a readily soluble substance. Usually half-life stands for how long it takes for the measured level to halve. For orientation: fraction unbound means free concentration divided by total concentration. The term clearance denotes the volume of plasma or blood freed of the substance per unit of time. In general, Papp refers to a coefficient for how fast a substance crosses the barrier.

With `CN1C(=O)CCC1c1cc2[nH]c(-c3ccccn3)cc2cc1Oc1ccc(S(C)(=O)=O)nc1` (single isomer, unassigned; ent-1), the AUC/dose in series [1] was 0.59 µM·kg·h/mg. Besides, the EC50 came out at 0.9 nM in series [2], 3.7 nM in series [4], 2.4 nM in series [17] and 7.5 nM in [18]. Also, the bioavailability in [3] was determined as 30%. Also, in series [5], the MRT is 2.85 h. This compound gave a Cmax/dose in [6] of 0.235 µM·kg/mg. The remaining at 0.5 h, 1 µM worked out at 75% in [7] and 79% in series [11]. Further, the results for the solubility in series [8] and in [23] were 142 µM (≈ 65.7 µg/mL) and 194 µM (≈ 89.7 µg/mL), respectively. Also, the half-life in series [9] was 2.8 h. The results for the concentration at 4 h in series [10], in series [12] and in series [22] were 12 nM, 3.8 nM and 18 nM, respectively. For the same compound, the fraction unbound in series [13] stood at 0.087; in series [16], 0.072. This compound had a clearance in series [14] of 18 mL/min/kg. Moreover, the Papp in series [15] and in series [21] was 40 ×10⁻⁶ cm/s in each case. Besides, the Vd in [19] came to 3.05 L/kg. Also, the Drug uptake entry in [20] is listed as “Dose-dependent effect”.

The values are drawn from ChEMBL document CHEMBL4014285, “Novel, highly potent systemic glucokinase activators for the treatment of Type 2 Diabetes Mellitus” (Bioorg Med Chem Lett, 2017).
